From ChEMBL document CHEMBL1139922, “Discovery and structure-activity relationship studies of indole derivatives as liver X receptor (LXR) agonists” (Bioorg Med Chem Lett, 2007) come the findings set out here.

Experiment [1] has as its system THP-1. As to the kind of experiment: Ratio of induction of ABCA1 gene expression in THP1 cells at 10 uM to control. The experiment is classed as functional, Homo sapiens.
Experiment [2] concerns THP-1. Description: Induction of cholesterol efflux in THP1 cells after 18 hrs. Format: functional, cell-based. The following applies: Homo sapiens, THP-1, 18 h.
Experiment [3] has as its system HepG2 (Homo sapiens). Description: Ratio of induction of SREBP1c gene expression in HepG2 cells at 10 uM to control.
Experiment [4] deals with T1, Oxysterols receptor LXR-alpha (Homo sapiens, UniProt Q13133).
T1 sequence (Q13133 whole entry): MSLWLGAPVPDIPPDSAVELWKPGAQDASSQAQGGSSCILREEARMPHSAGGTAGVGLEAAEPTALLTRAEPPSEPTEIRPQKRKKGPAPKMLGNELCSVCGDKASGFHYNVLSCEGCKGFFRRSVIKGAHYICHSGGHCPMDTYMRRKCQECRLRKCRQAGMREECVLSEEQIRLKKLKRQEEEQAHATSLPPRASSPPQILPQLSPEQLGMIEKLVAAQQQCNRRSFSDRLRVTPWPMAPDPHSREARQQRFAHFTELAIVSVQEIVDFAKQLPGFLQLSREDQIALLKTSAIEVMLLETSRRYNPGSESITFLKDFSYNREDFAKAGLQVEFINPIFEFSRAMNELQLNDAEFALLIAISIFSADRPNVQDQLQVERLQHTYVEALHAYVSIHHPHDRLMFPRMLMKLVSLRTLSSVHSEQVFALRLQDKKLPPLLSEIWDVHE
As to the kind of experiment: Agonist activity at LXRalpha LBD by HTRF cofactor peptide recruitment assay. Format: functional. (In TR-FRET formats the signal depends on donor and acceptor labels being close together.)

Experiment [5] has as its system THP-1. Description: Ratio of induction of cholesterol efflux in THP1 cells at 10 uM to control after 18 hrs. Format: functional, Homo sapiens.
Experiment [6] addresses T2, Oxysterols receptor LXR-beta (Homo sapiens, UniProt P55055).
T2 sequence (P55055 whole entry): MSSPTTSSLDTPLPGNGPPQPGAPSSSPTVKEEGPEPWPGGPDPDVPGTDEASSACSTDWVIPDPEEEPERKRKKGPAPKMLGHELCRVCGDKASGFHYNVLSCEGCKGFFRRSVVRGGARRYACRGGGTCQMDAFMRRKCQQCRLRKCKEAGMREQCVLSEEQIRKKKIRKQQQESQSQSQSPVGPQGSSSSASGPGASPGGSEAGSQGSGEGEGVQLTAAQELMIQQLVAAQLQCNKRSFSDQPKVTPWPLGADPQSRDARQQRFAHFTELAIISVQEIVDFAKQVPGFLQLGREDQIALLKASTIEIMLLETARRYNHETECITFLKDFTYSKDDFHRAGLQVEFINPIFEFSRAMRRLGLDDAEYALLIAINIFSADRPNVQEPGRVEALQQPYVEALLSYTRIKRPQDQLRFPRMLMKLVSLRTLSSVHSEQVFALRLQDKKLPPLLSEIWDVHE
As to the kind of experiment: Activation of LXRbeta co-transfected in COS7 cells with RXRalpha by reporter transactivation assay. The experiment is classed as functional, cell-based, COS-7. An outline of the steps: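 Cells exposed to vehicle or compound for 16 h; LXR reporter activation read as luciferase activity in cell lysate. EC50 derived from means of quadruplicate samples, single experiment.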

Experiment [7] deals with HepG2. As to the kind of experiment: Ratio of induction of lipogenesis in HepG2 cells at 10 uM to control after 24 hrs. The experiment is classed as functional, Homo sapiens.
Experiment [8] concerns the target T2, Oxysterols receptor LXR-beta. Description: Agonist activity at LXRbeta LBD by HTRF cofactor peptide recruitment assay. Format: functional.

The term EC50 denotes the concentration at which the effect is half-maximal. In the case of `CC(C)(C)OC(=O)n1c(-c2ccc3c(c2)CC(NS(=O)(=O)c2ccc(F)cc2)C3)cc2ccccc21` (stereo not given), the Ratio was determined as 11.4 in experiment [1], 2 in experiment [3], 1.7 in experiment [5] and 2 in experiment [7]. Moreover, the EC50 worked out at 0.57 µM in experiment [2], 4.3 µM in experiment [4], 0.12 µM in experiment [6] and 0.46 µM in experiment [8].

As to `CC(C)(C)OC(=O)n1c(-c2ccc3c(c2)CC(NS(=O)(=O)c2ccc(-c4ccon4)s2)C3)cc2ccccc21` (stereo not given), the Ratio in experiment [1] is 7.5; in experiment [3] it was 2.1; in experiment [5] it was 1.7; in experiment [7], 1.2. In addition, the EC50 was 0.59 µM in experiment [2], over 30 µM in experiment [4], 0.336 µM in experiment [6] and 0.67 µM in experiment [8].

On to `CC(C)(C)OC(=O)n1c(-c2ccc3c(c2)CC(NS(=O)(=O)c2ccccc2)C3)cc2ccccc21` (stereo not given), for which the Ratio in experiment [1] turned out to be 8.4; in experiment [3] it was 3.1; in experiment [5], 1.6; in experiment [7], 3.1. Moreover, the half-maximal effective concentration (EC50) in experiment [2] was 0.68 µM; in experiment [4] it was 1.5 µM; in experiment [6], 0.065 µM; in experiment [8], 0.19 µM.

`CC(C)(C)OC(=O)n1c(-c2ccc3c(c2)CC(NS(=O)(=O)c2cccs2)C3)cc2ccccc21` (stereo not given): the Ratio came to 7.3 in experiment [1], 2.9 in experiment [3], 1.5 in experiment [5] and 1.7 in experiment [7]. Further, the 50% effective concentration (EC50) in experiment [2] turned out to be 0.57 µM; in experiment [4], 0.54 µM; in experiment [6] it was 0.363 µM; in experiment [8], 0.11 µM.

`CC(C)(C)OC(=O)n1c(-c2ccc3c(c2)CC(NS(=O)(=O)c2c(F)cccc2F)C3)cc2ccccc21` (stereo not given): the Ratio in experiment [1] turned out to be 7.5; in experiment [3], 3; in experiment [5] it was 1.7; in experiment [7] it was 3.2. In addition, the concentration for a half-maximal effect (EC50) is 0.21 µM in experiment [2], 0.57 µM in experiment [4], 0.052 µM in experiment [6] and 0.09 µM in experiment [8].
